Measured values published in ChEMBL document CHEMBL2062375, “Discovery of an orally efficacious inhibitor of anaplastic lymphoma kinase” (J Med Chem, 2012).
The source made the active and inactive calls. No cut-off for these calls is given here.

Key:
[1] = target: T1, ALK tyrosine kinase receptor (Homo sapiens, UniProt Q9UM73); assay: Inhibition of ALK tyrosine phosphorylation in human Karpas-299 cells after 2 hrs in presence of mouse plasma; assay type: cell-based
[2] = Cmax in Beagle dog at 10 mg/kg, po; assay type: ADME, organism-based, Canis lupus familiaris; parameters: dose 10 mg/kg, route oral; details: in vivo
Summary of the method: (§1)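 Dog and monkey PK. IV 0.5 mL/kg in 40% HPβCD via the saphenous vein. Oral dosing was 1 mL/kg by gavage in dogs and 2 mL/kg by nasogastric tube in monkeys, after an overnight fast. Serial femoral-vein blood was taken into heparin over 24 h. Plasma was acetonitrile-precipitated and analysed by LC-MS/MS. Parameters were noncompartmental, n = 3, mean ± SEM.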

[3] = Cmax in CD-1 mouse at 10 mg/kg, po; assay type: ADME, organism-based; parameters: dose 10 mg/kg, route oral; details: in vivo
Summary of the method: (§2)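 Mouse PK. IV via the lateral tail vein in 3% DMSO/30% Solutol/67% PBS, or oral gavage in 100% PEG400, 100 μL dose volume, after an overnight fast. Trunk blood was taken from three mice per time point over 6 h. Plasma was acetonitrile-precipitated and analysed by LC-MS/MS. Parameters were derived noncompartmentally.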

[4] = target: T1, ALK tyrosine kinase receptor; assay: Inhibition of human ALK cytoplasmic domain expressed in baculovirus using GST-PLCgamma as substrate preincubated for 15 mins before substrate addition measured after 1 hr by time resolved fluorescence assay
[5] = Cmax in rat at 55 mg/kg, po; assay type: ADME, organism-based; parameters: dose 55 mg/kg, route oral; details: in vivo
Summary of the method: (§3)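 Rat oral dose escalation at 10, 30, 55 and 100 mg/kg. Gavage at 5 mL/kg in 40% HPβCD after an overnight fast. Serial tail-vein blood was drawn into heparinized tubes. Plasma was protein-precipitated with acetonitrile and assayed by LC-MS/MS. Cmax and AUC0–12 were derived noncompartmentally; n = 2 at 10 mg/kg.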

[6] = Cmax in rat at 10 mg/kg, po; assay type: ADME, organism-based; parameters: dose 10 mg/kg, route oral; details: in vivo; summary of the method: as §3
[7] = target: Ribosomal protein S6 kinase alpha-3 (Homo sapiens, UniProt P51812); details: 1 uM
[8] = target: T2, Vascular endothelial growth factor receptor 3 (Homo sapiens, UniProt P35916); assay: Inhibition of human Flt4
T2 sequence (P35916 whole entry): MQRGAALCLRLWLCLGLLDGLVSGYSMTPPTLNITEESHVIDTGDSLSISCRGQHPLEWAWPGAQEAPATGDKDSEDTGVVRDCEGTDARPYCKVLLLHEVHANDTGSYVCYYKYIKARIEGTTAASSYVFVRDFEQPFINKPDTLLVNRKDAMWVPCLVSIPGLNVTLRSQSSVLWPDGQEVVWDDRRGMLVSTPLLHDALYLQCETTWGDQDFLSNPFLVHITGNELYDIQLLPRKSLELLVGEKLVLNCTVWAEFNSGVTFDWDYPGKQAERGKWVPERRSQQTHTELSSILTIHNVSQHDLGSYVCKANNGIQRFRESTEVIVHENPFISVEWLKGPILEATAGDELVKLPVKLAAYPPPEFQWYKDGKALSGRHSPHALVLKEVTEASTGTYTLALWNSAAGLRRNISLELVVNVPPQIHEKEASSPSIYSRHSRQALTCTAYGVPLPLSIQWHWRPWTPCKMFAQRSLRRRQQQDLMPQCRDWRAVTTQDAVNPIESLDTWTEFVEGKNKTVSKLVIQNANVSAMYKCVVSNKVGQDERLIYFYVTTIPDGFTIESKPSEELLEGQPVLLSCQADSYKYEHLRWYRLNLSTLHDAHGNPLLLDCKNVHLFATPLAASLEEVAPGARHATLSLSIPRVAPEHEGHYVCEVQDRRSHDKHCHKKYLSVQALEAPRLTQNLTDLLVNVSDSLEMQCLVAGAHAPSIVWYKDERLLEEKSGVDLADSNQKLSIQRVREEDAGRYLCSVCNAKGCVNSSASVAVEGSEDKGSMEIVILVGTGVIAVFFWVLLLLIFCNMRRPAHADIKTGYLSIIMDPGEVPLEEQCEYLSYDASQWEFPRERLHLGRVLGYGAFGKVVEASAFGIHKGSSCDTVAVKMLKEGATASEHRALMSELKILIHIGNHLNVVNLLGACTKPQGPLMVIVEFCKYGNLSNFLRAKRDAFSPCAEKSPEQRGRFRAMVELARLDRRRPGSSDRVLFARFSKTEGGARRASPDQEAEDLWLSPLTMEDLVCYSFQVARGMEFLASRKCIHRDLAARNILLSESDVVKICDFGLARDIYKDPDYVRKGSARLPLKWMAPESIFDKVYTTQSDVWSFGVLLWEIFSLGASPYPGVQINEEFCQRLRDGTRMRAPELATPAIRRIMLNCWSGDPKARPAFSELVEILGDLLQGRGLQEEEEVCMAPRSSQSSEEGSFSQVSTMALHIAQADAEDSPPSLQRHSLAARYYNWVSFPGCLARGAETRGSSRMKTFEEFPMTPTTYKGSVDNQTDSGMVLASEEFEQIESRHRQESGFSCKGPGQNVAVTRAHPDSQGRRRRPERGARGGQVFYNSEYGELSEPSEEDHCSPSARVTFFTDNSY
Summary of the method: (§4)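 Millipore KinaseProfiler activity assays on a 259-kinase panel; kinases inhibited by ≥90% at 1 μM then taken to full IC50 determination.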

[9] = target: Mitogen-activated protein kinase kinase kinase kinase 2 (Homo sapiens, UniProt Q12851); assay: Inhibition of human GCK; summary of the method: as §4
Chain of Mitogen-activated protein kinase kinase kinase kinase 2 (Q12851 whole entry): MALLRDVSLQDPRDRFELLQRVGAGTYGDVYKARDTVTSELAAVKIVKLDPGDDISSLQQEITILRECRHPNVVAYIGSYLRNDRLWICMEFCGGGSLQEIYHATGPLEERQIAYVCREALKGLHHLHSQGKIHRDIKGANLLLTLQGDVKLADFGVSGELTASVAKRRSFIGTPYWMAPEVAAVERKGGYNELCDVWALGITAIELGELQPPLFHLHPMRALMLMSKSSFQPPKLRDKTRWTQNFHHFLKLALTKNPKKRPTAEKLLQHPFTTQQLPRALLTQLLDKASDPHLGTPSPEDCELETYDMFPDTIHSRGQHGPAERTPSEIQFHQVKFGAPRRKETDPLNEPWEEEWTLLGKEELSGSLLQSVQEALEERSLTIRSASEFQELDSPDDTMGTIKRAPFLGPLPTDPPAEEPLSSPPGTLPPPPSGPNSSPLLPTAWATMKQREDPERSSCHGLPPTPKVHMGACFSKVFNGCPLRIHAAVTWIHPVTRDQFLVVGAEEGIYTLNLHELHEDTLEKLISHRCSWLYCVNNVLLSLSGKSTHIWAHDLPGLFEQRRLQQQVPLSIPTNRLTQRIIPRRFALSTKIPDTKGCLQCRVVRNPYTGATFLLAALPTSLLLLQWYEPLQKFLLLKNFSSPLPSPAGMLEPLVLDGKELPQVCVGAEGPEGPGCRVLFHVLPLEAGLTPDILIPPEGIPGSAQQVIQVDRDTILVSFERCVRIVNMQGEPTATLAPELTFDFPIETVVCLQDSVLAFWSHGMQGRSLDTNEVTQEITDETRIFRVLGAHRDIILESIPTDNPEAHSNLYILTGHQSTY

KARPAS-299 = assay: Antitumor activity against human KARPAS299 cells expressing NPM-ALK xenografted in SCID mouse assessed as tumor regression at 30 mg/kg, po bid for 12 days; assay type: functional, organism-based; parameters: dose 30 mg/kg
Summary of the method: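 Female SCID/beige mice, 6–8 weeks old, implanted sc in the left flank with exponentially growing Karpas-299 cells. At about 600 mm³ tumours, mice were randomized (8–10/group) and given PEG400 vehicle or compound orally b.i.d., 100 μL, for 12 days. Tumour volume (0.5236LW(L+W)/2) and body weight were recorded every 2–3 days; Mann–Whitney test. Plasma and tumour levels were measured by LC-MS/MS 2 h after the final dose, mean ± SEM.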

[10] = target: T2, Vascular endothelial growth factor receptor 3; details: 1 uM
[11] = Half life in Sprague-Dawley rat at 10 mg/kg, po; assay type: ADME, organism-based; parameters: dose 10 mg/kg, route oral; details: in vivo
Summary of the method: (§5)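 Rat PK. IV via the lateral tail vein, 1 mL/kg in 3% DMSO/30% Solutol/67% PBS, or oral gavage at 5 mL/kg in 40% HPβCD, after an overnight fast. Serial tail-vein blood was taken into heparin over 6 h. Plasma was acetonitrile-precipitated and analysed by LC-MS/MS. Parameters were noncompartmental, n = 3, mean ± SEM.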

[12] = Tmax in cynomolgus monkey at 10 mg/kg, po; assay type: ADME, organism-based, Macaca fascicularis; parameters: dose 10 mg/kg, route oral; details: in vivo
Summary of the method: (§6)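 PK: overnight-fasted animals. Rat oral gavage 5 mL/kg in 40% HPβCD, serial tail-vein blood over 6 h. Dog oral gavage 1 mL/kg, monkey nasogastric 2 mL/kg, femoral-vein blood over 24 h. Plasma protein-precipitated with acetonitrile, LCMS/MS with internal standard; noncompartmental analysis, individual animals n = 3, mean ± SEM.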

[13] = Plasma clearance in CD-1 mouse at 1 mg/kg, iv; assay type: ADME, organism-based; parameters: dose 1 mg/kg, route intravenous
Summary of the method: (§7)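 Mouse IV PK: lateral tail vein dosing, 100 μL in 3% DMSO/30% Solutol/67% PBS; trunk blood from three mice per time point over 6 h. Plasma precipitated with acetonitrile, drug quantified by LCMS/MS against internal standard; noncompartmental analysis.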

[14] = Volume of distribution in SCID mouse at 1 mg/kg, iv; assay type: ADME, organism-based; parameters: dose 1 mg/kg, route intravenous; details: in vivo; summary of the method: as §7
[15] = target: Ribosomal protein S6 kinase alpha-6 (Homo sapiens, UniProt Q9UK32); details: 1 uM
[16] = Drug level in SCID mouse tumor xenografted with human KARPAS299 cells expressing NPM-ALK at 30 mg/kg, po after 2 hrs by LC-MS/MS analysis; assay type: ADME, organism-based, Neoplasm, KARPAS-299; parameters: dose 30 mg/kg, route oral; details: read-out: Drug uptake
[17] = Plasma concentration in SCID mouse xenografted with human KARPAS299 cells expressing NPM-ALK at 30 mg/kg, po after 6 hrs by LC-MS/MS analysis; assay type: ADME, organism-based, KARPAS-299; parameters: dose 30 mg/kg, route oral
Summary of the method: (§8)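 Pharmacodynamic study: SCID mice bearing subcutaneous Karpas-299 xenografts given single 30 mg/kg oral dose; plasma drug levels measured by LCMS/MS, reported as mean ± SEM.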

Focal adhesion kinase 1 = Focal adhesion kinase 1 (Homo sapiens, UniProt Q05397); assay: Inhibition of human FAK
Chain of Focal adhesion kinase 1 (Q05397 whole entry): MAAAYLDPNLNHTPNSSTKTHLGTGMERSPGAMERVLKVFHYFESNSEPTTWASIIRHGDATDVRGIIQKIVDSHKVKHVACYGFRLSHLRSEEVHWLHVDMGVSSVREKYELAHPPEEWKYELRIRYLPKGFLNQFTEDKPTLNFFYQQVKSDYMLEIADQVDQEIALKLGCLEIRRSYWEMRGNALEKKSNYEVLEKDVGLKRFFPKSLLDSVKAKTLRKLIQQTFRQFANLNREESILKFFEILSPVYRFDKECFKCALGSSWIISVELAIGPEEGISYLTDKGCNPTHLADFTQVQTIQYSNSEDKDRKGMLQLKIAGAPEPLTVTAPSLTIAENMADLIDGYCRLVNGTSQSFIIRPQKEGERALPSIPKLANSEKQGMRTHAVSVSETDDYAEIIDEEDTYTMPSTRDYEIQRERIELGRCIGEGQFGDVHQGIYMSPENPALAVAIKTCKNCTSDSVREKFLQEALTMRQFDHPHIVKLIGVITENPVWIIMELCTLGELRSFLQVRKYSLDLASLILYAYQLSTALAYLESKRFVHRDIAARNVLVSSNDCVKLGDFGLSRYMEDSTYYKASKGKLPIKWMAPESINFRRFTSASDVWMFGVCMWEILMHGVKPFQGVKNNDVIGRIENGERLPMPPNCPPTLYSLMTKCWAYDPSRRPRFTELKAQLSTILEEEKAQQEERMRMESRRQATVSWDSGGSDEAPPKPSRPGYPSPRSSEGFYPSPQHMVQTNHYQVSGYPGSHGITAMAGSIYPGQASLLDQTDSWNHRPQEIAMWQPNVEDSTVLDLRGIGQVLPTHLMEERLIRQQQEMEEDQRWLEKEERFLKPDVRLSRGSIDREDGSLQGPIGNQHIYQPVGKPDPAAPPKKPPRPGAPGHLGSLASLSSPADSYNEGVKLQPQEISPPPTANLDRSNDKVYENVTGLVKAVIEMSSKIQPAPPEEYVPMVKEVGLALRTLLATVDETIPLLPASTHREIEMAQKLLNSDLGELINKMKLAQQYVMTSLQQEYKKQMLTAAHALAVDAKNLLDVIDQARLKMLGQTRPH
Summary of the method: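 Commercial activity-assay panel of 259 kinases. Each kinase was first screened at 1 μM, and those inhibited by ≥90% went on to full IC50 determination.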

[18] = Half life in Beagle dog at 1 mg/kg, iv; assay type: ADME, organism-based, Canis lupus familiaris; parameters: dose 1 mg/kg, route intravenous; details: in vivo; summary of the method: as §1
[19] = AUC in CD-1 mouse at 10 mg/kg, po; assay type: ADME, organism-based; parameters: dose 10 mg/kg, route oral; details: plasma; summary of the method: as §2
[20] = Plasma concentration in SCID mouse xenografted with human KARPAS299 cells expressing NPM-ALK at 30 mg/kg, po after 12 hrs by LC-MS/MS analysis; assay type: ADME, organism-based, KARPAS-299; parameters: dose 30 mg/kg, route oral; summary of the method: as §8
[21] = Half life in Beagle dog at 10 mg/kg, po; assay type: ADME, organism-based, Canis lupus familiaris; parameters: dose 10 mg/kg, route oral; details: in vivo; summary of the method: as §1
[22] = Oral bioavailability in cynomolgus monkey at 10 mg/kg; assay type: ADME, organism-based, Macaca fascicularis; details: in vivo; summary of the method: as §6
[23] = target: Tyrosine-protein kinase Fer (Homo sapiens, UniProt P16591); assay: Inhibition of human Fer
[24] = Cmax in Sprague-Dawley rat at 10 mg/kg, po; assay type: ADME, organism-based; parameters: dose 10 mg/kg, route oral; details: in vivo; summary of the method: as §5
Rattus norvegicus = assay: Ratio of AUC (0 to 12 h) at 10 mg/kg, po to AUC (0 to 12 h) at 100 mg/kg, po in rat; assay type: ADME, organism-based; details: in vivo
Summary of the method: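 Oral dose-escalation PK study in rats at 10, 30, 55 and 100 mg/kg. […] The ratio compares the 10 mg/kg value with the 100 mg/kg value.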

[25] = target: Receptor-type tyrosine-protein kinase FLT3 (Homo sapiens) (UniProt P36888); details: 1 uM
[26] = Volume of distribution in Beagle dog at 1 mg/kg, iv; assay type: ADME, organism-based, Canis lupus familiaris; parameters: dose 1 mg/kg, route intravenous; details: in vivo
Summary of the method: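 IV PK: rats via lateral tail vein (1 mL/kg; 3% DMSO/30% Solutol/67% PBS), serial tail-vein blood over 6 h. Dogs and monkeys via saphenous vein (0.5 mL/kg in 40% HPβCD), femoral-vein blood over 24 h. Acetonitrile protein precipitation, LCMS/MS; noncompartmental parameters from individual animals, n = 3, mean ± SEM.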

T1 sequence (Q9UM73 whole entry): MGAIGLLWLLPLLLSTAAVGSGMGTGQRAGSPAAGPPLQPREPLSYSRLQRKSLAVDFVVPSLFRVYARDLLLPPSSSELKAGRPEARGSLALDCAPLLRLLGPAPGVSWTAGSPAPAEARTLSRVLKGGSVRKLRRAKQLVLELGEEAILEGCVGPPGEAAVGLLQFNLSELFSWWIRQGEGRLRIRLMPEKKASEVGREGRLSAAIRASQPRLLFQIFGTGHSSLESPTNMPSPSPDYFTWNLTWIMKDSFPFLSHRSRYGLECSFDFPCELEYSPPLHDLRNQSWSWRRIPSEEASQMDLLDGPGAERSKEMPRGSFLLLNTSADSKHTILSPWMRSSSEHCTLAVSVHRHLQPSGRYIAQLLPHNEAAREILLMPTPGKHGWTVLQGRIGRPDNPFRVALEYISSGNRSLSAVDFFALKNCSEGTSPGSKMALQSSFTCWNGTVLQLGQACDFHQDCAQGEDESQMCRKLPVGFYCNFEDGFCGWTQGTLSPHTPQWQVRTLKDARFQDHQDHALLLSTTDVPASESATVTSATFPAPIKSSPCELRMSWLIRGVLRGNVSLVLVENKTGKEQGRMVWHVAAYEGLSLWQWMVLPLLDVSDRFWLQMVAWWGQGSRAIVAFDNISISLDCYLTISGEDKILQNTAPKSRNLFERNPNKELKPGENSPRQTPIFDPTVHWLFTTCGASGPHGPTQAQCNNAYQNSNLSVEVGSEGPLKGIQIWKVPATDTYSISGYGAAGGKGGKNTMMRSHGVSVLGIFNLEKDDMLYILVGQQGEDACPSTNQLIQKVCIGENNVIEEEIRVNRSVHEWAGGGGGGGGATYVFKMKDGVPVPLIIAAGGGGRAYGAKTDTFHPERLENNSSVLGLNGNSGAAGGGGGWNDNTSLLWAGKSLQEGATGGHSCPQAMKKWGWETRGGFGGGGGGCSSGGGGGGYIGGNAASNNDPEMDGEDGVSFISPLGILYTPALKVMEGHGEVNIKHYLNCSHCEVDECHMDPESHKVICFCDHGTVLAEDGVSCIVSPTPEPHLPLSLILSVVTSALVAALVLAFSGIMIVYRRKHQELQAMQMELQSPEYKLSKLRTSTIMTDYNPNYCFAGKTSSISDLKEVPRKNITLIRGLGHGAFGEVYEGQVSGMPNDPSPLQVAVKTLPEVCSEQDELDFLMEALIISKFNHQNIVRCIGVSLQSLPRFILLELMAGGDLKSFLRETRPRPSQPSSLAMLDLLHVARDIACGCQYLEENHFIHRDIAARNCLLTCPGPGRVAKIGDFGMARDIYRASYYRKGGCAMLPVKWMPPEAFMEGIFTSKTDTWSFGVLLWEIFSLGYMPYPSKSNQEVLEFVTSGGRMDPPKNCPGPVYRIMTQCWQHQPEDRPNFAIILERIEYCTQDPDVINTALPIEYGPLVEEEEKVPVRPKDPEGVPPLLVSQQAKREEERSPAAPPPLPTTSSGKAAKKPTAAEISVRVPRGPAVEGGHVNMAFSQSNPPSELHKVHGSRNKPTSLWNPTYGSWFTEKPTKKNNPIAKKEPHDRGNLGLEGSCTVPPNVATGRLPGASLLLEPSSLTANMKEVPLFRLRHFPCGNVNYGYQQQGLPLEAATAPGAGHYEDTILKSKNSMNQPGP

IC50 [1]: 20 nM | Cmax [2]: 427 ng/mL | Cmax [3]: 880 ng/mL | IC50 [4]: 1.9 nM | Cmax [5]: 2250 ng/mL | Cmax [6]: 349 ng/mL | inhibition [7]: > 90% | IC50 [8]: 48 nM | IC50 [9]: 60 nM | inhibition [10]: > 90% | half-life [11]: 372 min | Tmax [12]: 4.7 h | clearance [13]: 29 mL/min/kg | Vd [14]: 0.8 L/kg | inhibition [15]: > 90% | concentration at 2 h [16]: 2630 ng/g | concentration at 6 h [17]: 3840 ng/mL | IC50 (Focal adhesion kinase 1): 133 nM | half-life [18]: 144 min | AUC [19]: 2990 ng·h/mL | concentration at 12 h [20]: 1570 ng/mL | half-life [21]: 198 min | bioavailability [22]: 16% | IC50 [23]: 85 nM | Cmax [24]: 599 ng/mL | Ratio (Rattus norvegicus): 15 | inhibition [25]: > 90% | Vd [26]: 8.2 L/kg
SMILES: COc1c(Nc2ncc(Cl)c(N[C@H]3[C@@H](C(N)=O)[C@@H]4C=C[C@H]3C4)n2)ccc2c1CC[C@@H](N1CCOCC1)CC2
Activity (KARPAS-299): Active
